Measured values: ChEMBL document CHEMBL4725333, “Carbazole-based fluorescent probes for G-quadruplex DNA targeting with superior selectivity and low cytotoxicity” (Bioorg Med Chem, 2020)
Active and inactive are the calls of the source. No cut-off for these calls is given here.

Experiments:
Quadruplex DNA [1] = experiment: Binding affinity to human c-myc G-quadruplex DNA assessed as increase in fluorescence in presence of c-myc at 1 uM by fluorescence titration analysis; assay type: nucleic-acid assay
Summary of the method: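 Probe at 1 µM in 10 mM Tris-HCl, 60 mM KCl, pH 7.4, titrated stepwise with c-myc G-quadruplex DNA (0–3 µM). Emission monitored near 545–547 nm, and F/F₀ of integral fluorescence fitted to an independent-site model. Linear range 0–0.8 µM DNA; detection limit from LOD = 3σ/k.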

Quadruplex DNA [2] = experiment: Binding affinity to human c-myc G-quadruplex DNA in Tris Hcl buffer assessed as fluorescence lifetime of compound at 400 nm at pH 7.4 by fluorescence emission analysis (Rvb (absence of c-myc G-quadruplex DNA ) = 0.513 ns); assay type: nucleic-acid assay
Quadruplex DNA [3] = experiment: Binding affinity to human c-myc G-quadruplex DNA uM by circular dichroism spectroscopy; assay type: nucleic-acid assay
Summary of the method: (§1)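 CD titration of c-myc G-quadruplex DNA (5 µM) with 0–2 equivalents of probe, in 10 mM Tris-HCl, 60 mM KCl, pH 7.4.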

Quadruplex DNA [4] = experiment: Effect on topology of human c-myc G-quadruplex DNA assessed as change in conformation at 245 nm at DNA to compound ratio of 1:1 by circular dichroism spectroscopy; assay type: nucleic-acid assay; summary of the method: as §1
Quadruplex DNA [5] = experiment: Induction of stabilization of human c-myc G-quadruplex assessed inhibition of Taq polymerase mediated DNA polymerization at high concentration upto 20 uM by PCR-stop assay; assay type: nucleic-acid assay; details: dose microM <=20
Summary of the method: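 PCR-stop assay. Probe (0–20 µM) was added to 1x PCR buffer containing 10 pmol c-myc template, 10 pmol c-myc rev primer, 0.2 mM dNTPs and 1.5 units Taq polymerase. Products were resolved on 15% non-denaturing polyacrylamide gels in 1× TBE. A mutant c-myc oligomer unable to fold served as control.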

[6] = Cytotoxicity against human HCCC9810 cells assessed as reduction in cell viability incubated for 72 hr by CCK8 assay; assay type: cell-based; details: HCCC9810, 72 h
Summary of the method: (§2)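 HCCC-9810, RBE and 293T cells exposed to probe at 0–100 µM for 72 h. Viable cells quantified by CCK-8 assay.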

[7] = Cytotoxicity against human RBE cells assessed as reduction in cell viability incubated for 72 hr by CCK8 assay; assay type: cell-based; summary of the method: as §2
HEK-293T = experiment: Cytotoxicity against human 293T cells assessed as reduction in cell viability incubated for 72 hr by CCK8 assay; assay type: cell-based; summary of the method: as §2
Quadruplex DNA [8] = experiment: Competitive binding affinity to human c-myc G-quadruplex DNA assessed as increase in fluorescence in presence of ssDNA and dsDNA at 1 uM by fluorescence titration analysis; assay type: nucleic-acid assay
Summary of the method: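 Competition titration: probe at 1 µM with 20 µM ds26 duplex DNA, then stepwise addition of c-myc G-quadruplex DNA, in 10 mM Tris-HCl, 60 mM KCl, pH 7.4. Read-out was fluorescence emission.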

Quadruplex DNA [9] = experiment: Binding affinity to human c-myc G-quadruplex DNA assessed as increase in fluorescence in presence of BSA/HSA at 1 uM by fluorescence titration analysis; assay type: nucleic-acid assay
Summary of the method: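 Probe fluorescence followed with increasing BSA or HSA as interfering proteins, in the same Tris-HCl/KCl pH 7.4 titration system.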

Quadruplex DNA [10] = experiment: Inhibition of hemin binding to human c-myc G4 quadruplex DNA by measuring peroxidase activity within 30 at 415 nm by G4/hemin peroxidase inhibition assay; assay type: nucleic-acid assay
Summary of the method: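 G4/hemin peroxidase assay in 10 mM Tris-HCl, 60 mM KCl, pH 7.4, with c-myc 0.4 µM, hemin 0.8 µM, ABTS²⁻ 0.18 mM and H₂O₂ 0.06 mM, across varied probe concentrations. Oxidized ABTS product followed by absorbance at 415 nm over 30 min.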

Quadruplex DNA [11] = experiment: Binding affinity to human c-myc G-quadruplex DNA with TTGA GGG T GGG TA GGG T GGG TAAA flanking loops assessed as relative fluorescence intensity at 1 uM measured at pH 7.4 by fluorescent titration; assay type: nucleic-acid assay
Quadruplex DNA [12] = experiment: Binding affinity to human c-myc G-quadruplex DNA with TTG AATGGG TGGGT AGGGT GGGT AAA flanking loops assessed as relative fluorescence intensity at 1 uM measured at pH 7.4 by fluorescent titration; assay type: nucleic-acid assay
Quadruplex DNA [13] = experiment: Binding affinity to human c-myc G-quadruplex DNA with TTG AGGG TAAGGGT AGGGT GGGT AAA flanking loops assessed as relative fluorescence intensity at 1 uM measured at pH 7.4 by fluorescent titration; assay type: nucleic-acid assay
Quadruplex DNA [14] = experiment: Binding affinity to human c-myc G-quadruplex DNA with TTG AGGG TGGGT AATGGGT GGGT AAA flanking loops assessed as relative fluorescence intensity at 1 uM measured at pH 7.4 by fluorescent titration; assay type: nucleic-acid assay
Quadruplex DNA [15] = experiment: Binding affinity to human c-myc G-quadruplex DNA with TTG AGGG TGGGT AGGGT ATGGGT AAA flanking loops assessed as relative fluorescence intensity at 1 uM measured at pH 7.4 by fluorescent titration; assay type: nucleic-acid assay
Quadruplex DNA [16] = experiment: Binding affinity to human c-myc G-quadruplex DNA with TTG AGGG TGGGT AGGGT GGGT AAATA flanking loops assessed as relative fluorescence intensity at 1 uM measured at pH 7.4 by fluorescent titration; assay type: nucleic-acid assay
Quadruplex DNA [17] = experiment: Binding affinity to human c-myc G-quadruplex DNA with AGGG TGGGT AGGGT GGGT AAA flanking loops assessed as relative fluorescence intensity at 1 uM measured at pH 7.4 by fluorescent titration; assay type: nucleic-acid assay
Quadruplex DNA [18] = experiment: Binding affinity to human c-myc G-quadruplex DNA with TTG AGGG TGGGT AGGGT GGGT flanking loops assessed as relative fluorescence intensity at 1 uM measured at pH 7.4 by fluorescent titration; assay type: nucleic-acid assay
Quadruplex DNA [19] = experiment: Binding affinity to human c-myc G-quadruplex DNA with 4-aminopurine substitution assessed as fluorescence intensity; assay type: nucleic-acid assay
Summary of the method: (§3)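 2-aminopurine-labelled c-myc G-quadruplex DNA held at 2 µM in 10 mM Tris-HCl, pH 7.4, 60 mM KCl. Probe or hemin added gradually, and 2-Ap fluorescence intensity monitored.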

Quadruplex DNA [20] = experiment: Binding affinity to human c-myc G-quadruplex DNA with 13-aminopurine substitution assessed as fluorescence intensity; assay type: nucleic-acid assay; summary of the method: as §3
Quadruplex DNA [21] = experiment: Binding affinity to human c-myc G-quadruplex DNA with 22-aminopurine substitution assessed as fluorescence intensity; assay type: nucleic-acid assay; summary of the method: as §3
Quadruplex DNA [22] = experiment: Binding affinity to human c-myc G-quadruplex DNA with 4-aminopurine substitution assessed as fluorescence intensity in presence of hemin; assay type: nucleic-acid assay; summary of the method: as §3
Quadruplex DNA [23] = experiment: Binding affinity to human c-myc G-quadruplex DNA with 13-aminopurine substitution assessed as fluorescence intensity in presence of hemin; assay type: nucleic-acid assay; summary of the method: as §3
Quadruplex DNA [24] = experiment: Binding affinity to human c-myc G-quadruplex DNA with 22-aminopurine substitution assessed as fluorescence intensity in presence of hemin; assay type: nucleic-acid assay; summary of the method: as §3
Quadruplex DNA [25] = experiment: Binding affinity to human c-myc G-quadruplex DNA assessed as displacement of fluorescent labelled compound by measuring decrease in emission in presence of hemin by FID assay; assay type: nucleic-acid assay
Quadruplex DNA [26] = experiment: Binding affinity to G-quadruplex DNA in human HCCC9810 cells increase in fluorescence intensity at 20 uM by confocal fluorescence microscopy; assay type: cell-based
Summary of the method: (§4)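 Live HCCC-9810 cells stained 0.5 h with probe at 20 µM together with DAPI (5 mg/mL) as nuclear counterstain. Imaged by confocal fluorescence microscopy. Intracellular location is assigned from co-staining with DAPI, and uptake is judged from fluorescence intensity within the cells.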

Quadruplex DNA [27] = experiment: Binding affinity to G-quadruplex DNA in human HCCC9810 cells increase in fluorescence intensity in cytoplasm at 20 uM by confocal fluorescence microscopy; assay type: cell-based; summary of the method: as §4
Quadruplex DNA [28] = experiment: Effect on topology of human c-myc G-quadruplex DNA assessed as change in conformation at 265 nm by circular dichroism spectroscopy
Quadruplex DNA [29] = experiment: Binding affinity to human c-myc G-quadruplex DNA in Tris Hcl buffer assessed as increase in fluorescence intensity at 545 nm at 0 to 0.8 uM measured at pH 7.4 by fluorescence emission analysis; details: dose microM 0-0.8

For COCCOCCOCCn1c2ccccc2c2cc(/C=C/c3cccc[n+]3C)ccc21.[I-], the Activity (Quadruplex DNA [1]) was “Active”, the Time (Quadruplex DNA [2]) was 3.87 nanoseconds and the Activity (Quadruplex DNA [3]) was “Active”. For the same molecule, the Activity (Quadruplex DNA [4]) was “inactive”, the Activity (Quadruplex DNA [5]) was “Active” and the IC50 [6] was > 40 µM. For the same molecule, the IC50 [7] was > 40 µM, the IC50 (HEK-293T) was 40 µM and the Activity (Quadruplex DNA [8]) was “Active”. For the same molecule, the Activity (Quadruplex DNA [9]) was “Active”, the Activity (Quadruplex DNA [10]) was “inactive” and the Flu intensity (Quadruplex DNA [11]) was 695. It also gave a Flu intensity (Quadruplex DNA [12]) of 702, a Flu intensity (Quadruplex DNA [13]) of 910 and a Flu intensity (Quadruplex DNA [14]) of 632. For the same molecule, the Flu intensity (Quadruplex DNA [15]) was 570, the Flu intensity (Quadruplex DNA [16]) was 852 and the Flu intensity (Quadruplex DNA [17]) was 846. The Flu intensity (Quadruplex DNA [18]) was 861, the Activity (Quadruplex DNA [19]) was “Active” and the Activity (Quadruplex DNA [20]) was “Active”. The Activity (Quadruplex DNA [21]) was “Active”, the Activity (Quadruplex DNA [22]) was “inactive” and the Activity (Quadruplex DNA [23]) was “inactive”. For the same molecule, the Activity (Quadruplex DNA [24]) was “inactive”, the Activity (Quadruplex DNA [25]) was “inactive” and the Activity (Quadruplex DNA [26]) was “Active”. For the same molecule, the Activity (Quadruplex DNA [27]) was “Active”, the Activity (Quadruplex DNA [28]) was “inactive” and the Activity (Quadruplex DNA [29]) was “Active”.
